Measured values taken from PMC9619409 (Journal of Medicinal Chemistry, 2022).
≈ marks a conversion by molar mass, not a printed value. Entries after “also recorded” stand apart in the source; their conditions may differ.

How the values were obtained:
P. aeruginosa PA14 = assay: Antibiotic susceptibility; type: cell-based, Pseudomonas aeruginosa
Summary of the method: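 PA14 from LB agar (37 °C overnight) dispersed in MHB II to OD600 0.08–0.13, diluted 1:100 (final 5 × 10⁵ cfu/mL). Serial dilutions in PBS/20% DMSO (1 mM–1.9 μM before dilution) diluted ~1:20 into matrix at −3 h (sealed, 37 °C) or −10 min (room temperature).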

[1] = type: in vitro ADME; settings: human blood plasma spiked with fresh growth medium, within 3 h
[2] = type: in vitro ADME; settings: human blood plasma + PA14 culture supernatant, 37 °C, up to 3 h
Summary of the method: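 PA14 grown overnight in LB at 37 °C, 180 rpm. Culture centrifuged and supernatant 0.22 μm-filtered, then mixed 1:9 with pooled LiHep human plasma. Test compound (1 mM stock, PBS pH 7.4/20% DMSO) diluted 1:20 into matrix on ice and incubated at 37 °C, 500 rpm. Samples taken at 0, 30, 60, 120 and 180 min, quenched with ice-cold MeCN containing diphenhydramine internal standard, centrifuged, then analysed by HPLC-MS.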

[3] = Cleavage/stability in P. aeruginosa PA14 culture filtrate without plasma; type: in vitro ADME, Pseudomonas aeruginosa; settings: up to 24 h
A549 cells [4] = settings: cytotoxicity versus antimicrobial activity
[5] = Microsomal stability assay, mouse; type: in vitro ADME; settings: mouse liver microsomes
Summary of the method: (§1)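 Mouse or human liver microsomes thawed slowly on ice, then combined with test compound (from a 100 μM solution; final level not given) and 100 mM phosphate buffer. Pre-incubated 5 min at 37 °C in a water bath. Intrinsic clearance reported as μL/min/mg protein.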

[6] = Microsomal stability assay, human; type: in vitro ADME; settings: human liver microsomes
Summary of the method: as §1

A549 cells [7] = assay: Cell accumulation assay; type: cell-based, human; settings: for compound 2 found in cells after lysis (intracellular cleavage of prodrug): A549 cells treated with prodrug
[8] = Matrix 3: 10% P. aeruginosa culture supernatant in PBS, pre-incubation < 10 min

Q: For `O=C(O)c1cn(C2CC2)c2cc(N3CCNCC3)c(F)cc2c1=O` [Compound 1, Ciprofloxacin, reference compound], which MIC (P. aeruginosa PA14; Pseudomonas aeruginosa, PA14, Matrix 1: PBS, pre-incubation 3 h) is on record?
A: 0.125 to 0.25 µM (≈ 0.0414 to 0.0828 µg/mL)

Q: Which “release of antibiotic cargo (stability control)” value (from here on “release … (stability control)”) [1] does the source give for `CC(C)C[C@H](NC(=O)CNC(=O)[C@H](C)NC(=O)c1ccc(S[C@@H]2O[C@H](CO)[C@H](O)[C@H](O)[C@H]2O)cc1)C(=O)N[C@@H](C)C(=O)N1CCN(c2cc3c(cc2F)c(=O)c(C(=O)O)cn3C2CC2)CC1` [Compound 24, LecA-targeted ciprofloxacin-prodrug] here?
A: no significant release of the antibiotic cargo was observed

Q: What about the “release of native antibiotic cargo” value [2] of the same molecule?
A: not fully metabolized to release their native antibiotic cargo; also recorded: not completely processed to release free ciprofloxacin

Q: For `CC(C)C[C@H](NC(=O)CNC(=O)[C@H](C)NC(=O)c1ccc(S(=O)(=O)NC[C@H]2O[C@@H](C)[C@@H](O)[C@@H](O)[C@@H]2O)cc1)C(=O)N[C@@H](C)C(=O)N1CCN(c2cc3c(cc2F)c(=O)c(C(=O)O)cn3C2CC2)CC1` [Compound 25, LecB-Targeted Ciprofloxacin-Prodrug], which “release … (stability control)” value [1] is on record?
A: no significant release of the antibiotic cargo was observed

Q: And the “release of native antibiotic cargo” value [2]?
A: not fully metabolized to release their native antibiotic cargo; also recorded: not completely processed to release free ciprofloxacin

Q: With `CC(C)C[C@H](N)C(=O)N[C@@H](C)C(=O)N[C@H]1CCN(c2cc3c(cc2F)c(=O)c(C(=O)O)cn3C2CC2)C1` [Compound 35, 7-((S)-3-((S)-2-((S)-2-Amino-4-methylpentanamido)propanamido)pyrrolidin-1-yl)-1-cyclopropyl-6-fluoro-4-oxo-1,4-dihydroquinoline-3-carboxylic Acid] as the molecule, how does the “release of antibiotic cargo from dipeptide conjugate” value [3] read?
A: only slowly released their antibiotic cargo

Q: Which “release … (stability control)” value [1] does the source give for `CC(C)C[C@H](NC(=O)CNC(=O)[C@H](C)NC(=O)c1ccc(S[C@@H]2O[C@H](CO)[C@H](O)[C@H](O)[C@H]2O)cc1)C(=O)N[C@@H](C)C(=O)N[C@H]1CCN(c2cc3c(cc2F)c(=O)c(C(=O)O)cn3C2CC2)C1` [Compound 36, LecA-Targeted Aminopyrrolidine-fluoroquinolone Prodrug] here?
A: no significant release of the antibiotic cargo was observed

Q: And the “release of native antibiotic cargo” value [2]?
A: efficiently released

Q: What about the selectivity index (A549 cells [4]) of the same molecule?
A: greater than 20

Q: And the half-life at 1 h, 100 µM [5]?
A: 1.67 h

Q: And the microsomal CLint at 1 h, 100 µM [5]?
A: 14 µL/min/mg

Q: What about the MIC (P. aeruginosa PA14; Matrix 3: 10% P. aeruginosa culture supernatant in PBS, pre-incubation 3 h) of the same molecule?
A: 0.195 to 3.13 µM

Q: And the MIC (P. aeruginosa PA14; [8])?
A: 0.78 to 3.13 µM

Q: What about the half-life at 1 h, 100 µM [6] of the same molecule?
A: 1.55 h

Q: And the microsomal CLint at 1 h, 1 µM [6]?
A: 15 µL/min/mg

Q: And the “fold decreased ability to permeate into human cells versus 2” value (A549 cells [7]; A549 cells)?
A: up to 100 fold

Q: What about the “compound 2 found in cells after lysis (intracellular cleavage of prodrug)” value (A549 cells [7]) of the same molecule?
A: not detected

Q: And the intracellular concentration (A549 cells [7]; A549 cells, 10 μg/mL, after 15, 30, and 60 min)?
A: 55 to 130 ng/mL

Q: For `CC(C)C[C@H](NC(=O)CNC(=O)[C@H](C)NC(=O)c1ccc(S(=O)(=O)NC[C@H]2O[C@@H](C)[C@@H](O)[C@@H](O)[C@@H]2O)cc1)C(=O)N[C@@H](C)C(=O)N[C@H]1CCN(c2cc3c(cc2F)c(=O)c(C(=O)O)cn3C2CC2)C1` [Compound 37, LecB-Targeted Aminopyrrolidine-FQ-Prodrug], which “release … (stability control)” value [1] is on record?
A: no significant release of the antibiotic cargo was observed

Q: What about the “release of native antibiotic cargo” value [2] of the same molecule?
A: efficiently released

Q: And the half-life at 1 h, 100 µM [5]?
A: 3.6 h

Q: And the microsomal CLint at 1 h, 1 µM [5]?
A: 6.4 µL/min/mg

Q: What about the half-life at 1 h, 100 µM [6] of the same molecule?
A: 2.97 h

Q: And the microsomal CLint at 1 h, 100 µM [6]?
A: 7.8 µL/min/mg

Q: And the “fold decreased ability to permeate into human cells versus 2” value (A549 cells [7]; A549 cells)?
A: up to 100 fold

Q: What about the “compound 2 found in cells after lysis (intracellular cleavage of prodrug)” value (A549 cells [7]) of the same molecule?
A: not detected

Q: For `CC(C)C[C@H](NC(=O)CNC(=O)[C@H](C)NC(=O)c1ccc(S[C@@H]2O[C@H](CO)[C@H](O)[C@H](O)[C@H]2O)cc1)C(=O)N[C@@H](C)C(=O)NC[C@@H]1CCN(c2cc3c(cc2F)c(=O)c(C(=O)O)cn3C2CC2)C1` [Compound 48, LecA-Targeted Aminomethylpyrrolidine-FQ-Prodrug], which “release … (stability control)” value [1] is on record?
A: no significant release of the antibiotic cargo was observed

Q: What about the “release of native antibiotic cargo” value [2] of the same molecule?
A: efficiently released

Q: For `CC(C)C[C@H](NC(=O)CNC(=O)[C@H](C)NC(=O)c1ccc(S(=O)(=O)NC[C@H]2O[C@@H](C)[C@@H](O)[C@@H](O)[C@@H]2O)cc1)C(=O)N[C@@H](C)C(=O)NC[C@@H]1CCN(c2cc3c(cc2F)c(=O)c(C(=O)O)cn3C2CC2)C1` [Compound 49, LecB-Targeted Aminomethylpyrrolidine-FQ-Prodrug], which “release … (stability control)” value [1] is on record?
A: no significant release of the antibiotic cargo was observed

Q: What about the “release of native antibiotic cargo” value [2] of the same molecule?
A: efficiently released

Q: And the MIC (P. aeruginosa PA14; [8])?
A: 3.13 to 6.25 µM

Q: Which “release of antibiotic cargo from dipeptide conjugate” value [3] does the source give for “Leu-Ala-Ciprofloxacin Conjugate [Compound 19]” here?
A: only slowly released their antibiotic cargo
